ChEMBL document CHEMBL1137767, “2-(3-Aryl-2-propenoyl)-3-methylquinoxaline-1,4-dioxides: a novel cluster of tumor-specific cytotoxins which reverse multidrug resistance” (Bioorg Med Chem, 2009)
Calls of active or inactive are those of the source. The calls are words filed in the database; no cut-off is given here.

Legend:
[1] = molecular target: T1, ATP-dependent translocase ABCB1 (Homo sapiens, UniProt P08183); experiment: Reversal of P-glycoprotein-mediated multidrug resistance in human MDR1 gene transfected mouse L5178Y cells assessed as fluorescence activity ratio at 200 uM by rhodamine 123 accumulation assay; format: cell-based
How it was run: (§1)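 Murine L-5178Y lymphoma cells transfected with human MDR1 gene (P-gp-overexpressing), alongside parental cells, treated or untreated with compound; rhodamine 123 accumulation measured by fluorescence; FAR = ratio of fluorescence intensity in treated versus untreated cells, values above 1 taken as MDR reversal.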

HSC-3 = experiment: Cytotoxicity against human HSC3 cells after 48 hrs; format: functional; conditions: HSC-3, 48 h
[2] = Cytotoxicity against human HGF cells after 48 hrs; format: cell-based
CCRF-CEM [3] = experiment: Growth inhibition of human CEM cells after 3 days; format: functional, cell-based; conditions: 72 h
How it was run: (§2)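 Human CEM and Molt 4/C8 T-lymphocytes were grown for three days with or without serial dilutions of the compound. IC50 is the concentration that inhibits cell growth by 50%.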

[4] = Cytotoxicity against human HPLF cells after 48 hrs; format: cell-based
[5] = molecular target: T1, ATP-dependent translocase ABCB1; experiment: Reversal of P-glycoprotein-mediated multidrug resistance in human MDR1 gene transfected mouse L5178Y cells assessed as fluorescence activity ratio at 20 uM by rhodamine 123 accumulation assay; format: cell-based; how it was run: as §1
HSC-2 = experiment: Cytotoxicity against human HSC2 cells after 48 hrs; format: functional; conditions: HSC-2, 48 h
HSC-4 = experiment: Cytotoxicity against human HSC4 cells after 48 hrs; format: functional; conditions: HSC-4, 48 h
[6] = Cytotoxicity against human HPC cells after 48 hrs; format: cell-based
HL-60 [7] = experiment: Cytotoxicity against human HL60 cells after 48 hrs; format: functional; conditions: HL-60, 48 h
[8] = Growth inhibition of human Molt4/C8 cells after 3 days; format: functional, cell-based; conditions: MOLT-4, 72 h; how it was run: as §2
K562 = experiment: Growth inhibition of human K562 cells at 10 uM; format: functional, cell-based
How it was run: (§3)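 Human tumor cell line panel (59 lines across leukemia, melanoma, non-small cell lung, colon, CNS, ovarian, renal, prostate, breast) treated at a single 10 uM concentration; growth inhibition recorded per line.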

A498 = experiment: Growth inhibition of human A498 cells at 10 uM; format: functional, cell-based; how it was run: as §3
IGROV-1 = experiment: Growth inhibition of human IGROV1 cells at 10 uM; format: functional, cell-based; how it was run: as §3
LOX IMVI = experiment: Growth inhibition of human LOXIMVI cells at 10 uM; format: functional, cell-based; how it was run: as §3
PC-3 = experiment: Growth inhibition of human PC3 cells at 10 uM; format: functional, cell-based; how it was run: as §3
SNB-75 = experiment: Growth inhibition of human SNB75 cells at 10 uM; format: functional, cell-based; how it was run: as §3
NCI-H522 = experiment: Growth inhibition of human NCI-H522 cells at 10 uM; format: functional, cell-based; how it was run: as §3
CAKI-1 = experiment: Growth inhibition of human Caki1 cells at 10 uM; format: functional, cell-based; how it was run: as §3
HOP-92 = experiment: Growth inhibition of human HOP92 cells at 10 uM; format: functional, cell-based; how it was run: as §3
U-251 = experiment: Growth inhibition of human U251 cells at 10 uM; format: functional, cell-based; how it was run: as §3
EKVX = experiment: Growth inhibition of human EKVX cells at 10 uM; format: functional, cell-based; how it was run: as §3
SF-295 = experiment: Growth inhibition of human SF295 cells at 10 uM; format: functional, cell-based; how it was run: as §3
RXF 393 = experiment: Growth inhibition of human RXF393 cells at 10 uM; format: functional, cell-based; how it was run: as §3
HCC 2998 = experiment: Growth inhibition of human HCC2998 cells at 10 uM; format: functional, cell-based; how it was run: as §3
M14 = experiment: Growth inhibition of human M14 cells at 10 uM; format: functional, cell-based; how it was run: as §3
UO-31 = experiment: Growth inhibition of human UO31 cells at 10 uM; format: functional, cell-based; how it was run: as §3
MDA-MB-468 = experiment: Growth inhibition of human MDA-MB-468 cells at 10 uM; format: functional, cell-based; how it was run: as §3
NCI/ADR-RES = experiment: Growth inhibition of human NCI/ADR-RES cells at 10 uM; format: functional, cell-based; how it was run: as §3
OVCAR-3 = experiment: Growth inhibition of human OVCAR-3 cells at 10 uM; format: functional, cell-based; how it was run: as §3
CCRF-CEM [9] = experiment: Growth inhibition of human CCRF-CEM cells at 10 uM; format: functional, cell-based; how it was run: as §3
HL-60 [10] = experiment: Growth inhibition of human HL60 cells at 10 uM; format: functional, cell-based; how it was run: as §3
A549 = experiment: Growth inhibition of human A549 cells at 10 uM; format: functional, cell-based; how it was run: as §3
NCI-H23 = experiment: Growth inhibition of human NCI-H23 cells at 10 uM; format: functional, cell-based; how it was run: as §3
Hs-578T = experiment: Growth inhibition of human Hs 578T cells at 10 uM; format: functional, cell-based; how it was run: as §3
OVCAR-8 = experiment: Growth inhibition of human OVCAR8 cells at 10 uM; format: functional, cell-based; how it was run: as §3
DU-145 = experiment: Growth inhibition of human DU145 cells at 10 uM; format: functional, cell-based; how it was run: as §3
RPMI8266 = experiment: Growth inhibition of human […] cells at 10 uM; format: functional, cell-based; how it was run: as §3
MCF7 = experiment: Growth inhibition of human MCF7 cells at 10 uM; format: functional, cell-based; how it was run: as §3
MDA-MB-435 = experiment: Growth inhibition of human MDA-MB-435 cells at 10 uM; format: functional, cell-based; how it was run: as §3
NCI-H460 = experiment: Growth inhibition of human NCI-H460 cells at 10 uM; format: functional, cell-based; how it was run: as §3
UACC-62 = experiment: Growth inhibition of human UACC62 cells at 10 uM; format: functional, cell-based; how it was run: as §3
SW-620 = experiment: Growth inhibition of human SW620 cells at 10 uM; format: functional, cell-based; how it was run: as §3
OVCAR-4 = experiment: Growth inhibition of human OVCAR4 cells at 10 uM; format: functional, cell-based; how it was run: as §3
T47D = experiment: Growth inhibition of human T47D cells at 10 uM; format: functional, cell-based; how it was run: as §3
HCT-15 = experiment: Growth inhibition of human HCT15 cells at 10 uM; format: functional, cell-based; how it was run: as §3
HCT-116 = experiment: Growth inhibition of human HCT116 cells at 10 uM; format: functional, cell-based; how it was run: as §3

T1 sequence (P08183 whole entry): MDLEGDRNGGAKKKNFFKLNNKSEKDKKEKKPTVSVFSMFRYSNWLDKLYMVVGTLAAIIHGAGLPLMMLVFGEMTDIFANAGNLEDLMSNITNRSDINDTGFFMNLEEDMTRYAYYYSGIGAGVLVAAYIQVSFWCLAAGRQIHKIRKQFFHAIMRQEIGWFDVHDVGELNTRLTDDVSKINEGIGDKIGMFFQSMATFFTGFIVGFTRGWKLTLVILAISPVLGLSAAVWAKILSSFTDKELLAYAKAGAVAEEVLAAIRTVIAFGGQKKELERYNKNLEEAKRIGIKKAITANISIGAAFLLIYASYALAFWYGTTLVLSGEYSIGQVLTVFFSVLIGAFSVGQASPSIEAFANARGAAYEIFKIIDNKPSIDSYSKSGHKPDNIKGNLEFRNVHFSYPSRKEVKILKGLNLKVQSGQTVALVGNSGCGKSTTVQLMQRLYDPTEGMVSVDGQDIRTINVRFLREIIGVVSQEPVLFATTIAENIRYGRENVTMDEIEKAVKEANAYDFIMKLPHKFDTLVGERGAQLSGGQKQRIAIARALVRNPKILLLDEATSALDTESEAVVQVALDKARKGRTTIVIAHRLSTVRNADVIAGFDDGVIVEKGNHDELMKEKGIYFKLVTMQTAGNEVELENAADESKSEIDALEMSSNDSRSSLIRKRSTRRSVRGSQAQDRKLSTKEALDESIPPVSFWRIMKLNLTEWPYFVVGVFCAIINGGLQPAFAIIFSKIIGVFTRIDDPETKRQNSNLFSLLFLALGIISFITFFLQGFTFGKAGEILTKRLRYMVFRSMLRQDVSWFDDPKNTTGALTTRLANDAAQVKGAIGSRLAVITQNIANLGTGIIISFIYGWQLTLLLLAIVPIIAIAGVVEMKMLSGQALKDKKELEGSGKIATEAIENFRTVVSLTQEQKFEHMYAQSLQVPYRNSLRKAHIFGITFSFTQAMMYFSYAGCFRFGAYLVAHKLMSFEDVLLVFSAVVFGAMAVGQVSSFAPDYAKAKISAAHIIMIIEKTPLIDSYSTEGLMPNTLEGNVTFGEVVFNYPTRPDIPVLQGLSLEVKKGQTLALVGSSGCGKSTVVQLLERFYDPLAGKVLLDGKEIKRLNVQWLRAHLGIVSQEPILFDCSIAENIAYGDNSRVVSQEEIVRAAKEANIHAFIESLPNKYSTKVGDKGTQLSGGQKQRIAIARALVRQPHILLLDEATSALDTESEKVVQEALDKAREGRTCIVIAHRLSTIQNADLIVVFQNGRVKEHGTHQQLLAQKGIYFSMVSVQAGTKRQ

Molecule `Cc1c(C(=O)/C=C/c2ccc3c(c2)OCO3)[n+]([O-])c2ccccc2[n+]1[O-]` has a Ratio [1] of 3.67, a CC50 (HSC-3) of 25 µM and a CC50 at 48 h [2] of 75 µM. For the same molecule, the IC50 (CCRF-CEM [3]) was 28.1 µM, the CC50 at 48 h [4] was 72 µM and the Ratio [5] was 1.58. For the same molecule, the CC50 (HSC-2) was 23 µM, the CC50 (HSC-4) was 28 µM and the CC50 at 48 h [6] was 79 µM. For the same molecule, the CC50 (HL-60 [7]) was 13 µM and the IC50 [8] was 24.2 µM.

`Cc1ccc(/C=C/C(=O)c2c(C)[n+]([O-])c3ccccc3[n+]2[O-])cc1` gave a Ratio [1] of 27.2, a CC50 (HSC-3) of 14 µM and a CC50 at 48 h [2] of 32 µM. For the same molecule, the IC50 (CCRF-CEM [3]) was 22.4 µM, the CC50 at 48 h [4] was 23 µM and the Ratio [5] was 9.79. It also gave a CC50 (HSC-2) of 8.4 µM, a CC50 (HSC-4) of 11 µM and a CC50 at 48 h [6] of 40 µM. It also gave a CC50 (HL-60 [7]) of 4.1 µM and an IC50 [8] of 8.4 µM.

With `COc1ccc(/C=C/C(=O)c2c(C)[n+]([O-])c3ccccc3[n+]2[O-])cc1` the “growth inhibition (GI)” value (K562) was “Active”, the “growth inhibition (GI)” value (A498) was “Active” and the Ratio [1] was 31.7. For the same molecule, the “growth inhibition (GI)” value (IGROV-1) was “Active”, the “growth inhibition (GI)” value (LOX IMVI) was “Active” and the CC50 (HSC-3) was 23 µM. The “growth inhibition (GI)” value (PC-3) was “Active”, the “growth inhibition (GI)” value (SNB-75) was “Active” and the “growth inhibition (GI)” value (NCI-H522) was “Active”. For the same molecule, the “growth inhibition (GI)” value (CAKI-1) was “Active”, the CC50 at 48 h [2] was 52 µM and the IC50 (CCRF-CEM [3]) was 27.6 µM. For the same molecule, the “growth inhibition (GI)” value (HOP-92) was “Active”, the “growth inhibition (GI)” value (U-251) was “Active” and the “growth inhibition (GI)” value (EKVX) was “Active”. The “growth inhibition (GI)” value (SF-295) was “Active”, the “growth inhibition (GI)” value (RXF 393) was “Active” and the CC50 at 48 h [4] was 93 µM. The “growth inhibition (GI)” value (HCC 2998) was “Active”, the “growth inhibition (GI)” value (M14) was “Active” and the “growth inhibition (GI)” value (UO-31) was “Active”. The “growth inhibition (GI)” value (MDA-MB-468) was “Active”, the “growth inhibition (GI)” value (NCI/ADR-RES) was “Active” and the “growth inhibition (GI)” value (OVCAR-3) was “Active”. The Ratio [5] was 4.25, the “growth inhibition (GI)” value (CCRF-CEM [9]) was “Active” and the CC50 (HSC-2) was 20 µM. The “growth inhibition (GI)” value (HL-60 [10]) was “Active”, the “growth inhibition (GI)” value (A549) was “Active” and the “growth inhibition (GI)” value (NCI-H23) was “Active”. The “growth inhibition (GI)” value (Hs-578T) was “Active”, the CC50 (HSC-4) was 11 µM and the “growth inhibition (GI)” value (OVCAR-8) was “Active”. For the same molecule, the “growth inhibition (GI)” value (DU-145) was “Active”, the “growth inhibition (GI)” value (RPMI8266) was “Active” and the “growth inhibition (GI)” value (MCF7) was “Active”. For the same molecule, the “growth inhibition (GI)” value (MDA-MB-435) was “Active”, the “growth inhibition (GI)” value (NCI-H460) was “Active” and the “growth inhibition (GI)” value (UACC-62) was “Active”. The “growth inhibition (GI)” value (SW-620) was “Active”, the CC50 at 48 h [6] was 92 µM and the “growth inhibition (GI)” value (OVCAR-4) was “Active”. The “growth inhibition (GI)” value (T47D) was “Active”, the CC50 (HL-60 [7]) was 16 µM and the “growth inhibition (GI)” value (HCT-15) was “Active”. For the same molecule, the “growth inhibition (GI)” value (HCT-116) was “Active” and the IC50 [8] was 25.8 µM.
